Test results from ChEMBL document CHEMBL4513216, “Probing the Open Global Health Chemical Diversity Library for Multistage-Active Starting Points for Next-Generation Antimalarials” (ACS Infect Dis, 2020).

Assay: Toxicity liver stage against HepG2, at 10uM
Type: cell-based
Set-up: test concentration 10 uM, cell line HepG2-A16-CD81EGFP
Settings: human, HepG2-A16-CD81EGFP cells; read-out: INHIBITION
Summary of the method: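 Uninfected HepG2-A16-CD81EGFP cells, 3 × 10^3 per well, 1536-well, plated on prespotted compound at 10 μM final, parasite-free screening media added to match infected plates; puromycin 10 μM positive, DMSO 0.5% negative; run in parallel with 48 h PbLuc assay at 37 °C, 5% CO2; viability by CellTiter-Glo luminescence, normalized to controls.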

| SMILES | cytotoxicity at 10 µM |
| --- | --- |
| O=C(C1CC1)N1CC[C@H](c2nnc(Cc3c[nH]c4ccccc34)o2)C1 | 4.09% |
| CC(C)NC(=O)N1CCOC2(CCCNC2)C1 (stereo unspecified) | 4.76% |
| CCN1CC2(CCCCN2C(=O)C2CCCCC2)CC1=O (stereo unspecified) | 18.3% |
| CCNC(=O)N1CCC2(CC1)CCn1c(-c3cccc(OC)c3)cnc12 | 2.81% |
| CCOC(=O)N1CCN(C(=O)c2sc(-c3ccc(F)cc3)nc2C)CC1 | 10.7% |
| Cc1cccc(C(=O)N2C[C@@H]3OCCN(C(C)C)[C@@H]3C2)n1 | -9.2% |
| O=C(Cn1ccc(C(=O)O)n1)Nc1c(Cl)cccc1Cl | 7.07% |
| Cc1cc(N(C)C)nc(C2(C)CCCN2CC(N)=O)n1 (stereo unspecified) | -2.8% |
| Cc1ccc(-c2nnc(C3CCCN3S(=O)(=O)c3cnn(C)c3C)o2)s1 (stereo unspecified) | 5.35% |
| NC(=O)C1(c2cnccn2)CCCN1Cc1ccccn1 (stereo unspecified) | -6.36% |
| COc1ccc(C)cc1CC(=O)N1CC[C@@]2(CCCO2)[C@@H](O)C1 | -1.47% |
| Cc1cccc(Nc2cc(C)nc(C3CCCCN3CC(N)=O)n2)n1 (stereo unspecified) | -4.03% |
| COCC(=O)N1CCCC1c1cc(N2CCN(C(C)=O)CC2)cc(C)n1 (stereo unspecified) | -9.41% |
| COc1cccc(C(=O)N2CCCC2c2ncc3c(n2)CCN(C)C3)c1 (stereo unspecified) | -9.41% |
| CC(=O)NC[C@]1(O)CCN(C(=O)c2ccc(F)c(Cl)c2)C[C@H]1O | 1.47% |
| Cc1cc(C(=O)N(C)C2CCS(=O)(=O)C2)c2ccc(F)cc2n1 (stereo unspecified) | -9.59% |
| COCC(=O)NC(c1ccccc1)c1ccc2c(c1)CCCO2 (stereo unspecified) | -1.83% |
| CN(Cc1nnc2ccccn12)C(=O)NC1CCCCC1 | -5.97% |
| COc1ccccc1CC1CCCN(C(=O)c2n[nH]c3c2CCC3)C1 (stereo unspecified) | 13.3% |
| Cc1cc(C2CCCN2Cc2nnc(-c3ccco3)o2)on1 (stereo unspecified) | 8.92% |
| NC(=O)c1ccc(CNC(=O)NCc2cc[nH]n2)cc1 | 12.3% |
| CNC(=O)c1c(C)cccc1NCC(=O)Nc1cc(C)nn1C | -0.503% |
| CC(Cc1cccc(F)c1)C(=O)NS(=O)(=O)c1cnn(C)c1 (stereo unspecified) | 2.11% |

| SMILES | cytotoxicity at 10 µM |
| --- | --- |
| CCNc1cc2c(nn1)CCN(C(=O)C1Cc3ccccc3O1)C2 (stereo unspecified) | -9.32% |
| Cc1nc(-c2cnn(C)c2)sc1C(=O)NCc1ccc(C)n1C | 9.25% |
| CC1CN(C(=O)NCc2cccc(C#N)c2)CCN1CC(F)(F)F (stereo unspecified) | -6.68% |
| CN(C)c1nccc(NC(=O)c2ccncc2)n1 | -4.33% |
| COC1CCN(C(=O)Cn2nc(C)cc2C)CC1 | 3.81% |
| CC(CC(=O)N1CCCN(Cc2nccn2C)CC1)n1cccc1 (stereo unspecified) | -12.5% |
| N#Cc1cccnc1N1CCC(OCc2ccccc2)CC1 | -7.43% |
| CNC(=O)CN1CCOC(c2ccccc2C(F)(F)F)C1 (stereo unspecified) | 0.71% |
| O=C(NCC1(N2CCOCC2)CCSC1)Nc1ccncc1 (stereo unspecified) | 12.5% |
| O=S(=O)(NCC1COc2ccccc2C1)N1CCOCC1 (stereo unspecified) | -1.5% |
| COCCNC(=O)Nc1cccc(COCCOC(C)C)c1 | 6.13% |
| O=C(NC1CCC(C(=O)N2CCSCC2)CC1)N1CCOCC1 (stereo unspecified) | 13.1% |
| CCc1nccn1C1CCCN(C(=O)c2cc[nH]n2)C1 (stereo unspecified) | 4.54% |
| O=C(NC1CC1)c1nnn(-c2cccc(C(F)(F)F)c2)c1C1CC1 | 4.01% |
| Cc1cc(C)n(CC2CN(Cc3cccnc3)CCO2)n1 (stereo unspecified) | -3.08% |
| Cc1cc(C)n(C2CCCN(C(=O)c3ccc(F)c(F)c3)C2)n1 (stereo unspecified) | -4.91% |
| CC(C)CC(CCO)CNC(=O)N1CCCC1(C)C (stereo unspecified) | -12.7% |
| COc1cc(F)ccc1N1CCN(Cc2nc(C)c(C)o2)CC1 | 10.7% |
| CN(C(=O)COC1CCCCC1)C1CCN(CC2CCOC2)CC1 (stereo unspecified) | 0.33% |
| Cc1c(C(=O)NC2(C#N)CCSC2)cnn1-c1ccccc1Cl (stereo unspecified) | -2.06% |
| CNC(=O)c1cccc(CNC(C)c2cc(Cl)ccc2OC)c1 (stereo unspecified) | 10.3% |
| CCc1n[nH]c(=O)c(C(=O)N2CCSC(C)(C)C2)c1CC | 18.6% |
| COC(C)(C)CNC(=O)c1cn(-c2cccc(Cl)c2F)nn1 | 8.83% |

| SMILES | cytotoxicity at 10 µM |
| --- | --- |
| CC(C)N(C)C(=O)c1ccc(Cl)c(NC(=O)C2CCC2)c1 | -2.74% |
| CCCNC(=O)C(C)Nc1ccc(COCC)cc1 (stereo unspecified) | 2.37% |
| Cc1ncc(CN(C)C(=O)c2ccc3c(c2O)OC(C)(C)C3)s1 | 6.93% |
| COCCNC(=O)C(C)S(=O)(=O)c1ccc(OC)cc1 (stereo unspecified) | 4.4% |
| Cc1cccc(S(=O)(=O)NCC(C)(C)CC(C)O)c1C#N (stereo unspecified) | -1.37% |
| CC(=O)N1CCN(CC=C(C)C)CC1 | 3.95% |
| Cc1ccsc1CN(C)c1cc(N2CCCC2CO)ncn1 (stereo unspecified) | 11.7% |
| Cc1cc(C)cc(C(=O)N2CCN(C(=O)N(C)C)CC2(C)C)c1 | 1.98% |
| CCCN(C)S(=O)(=O)NC(=O)c1ccc(CC)o1 | 20.5% |
| CN(CCc1ccc2c(c1)CCO2)C1CCS(=O)(=O)CC1 | -7.94% |
| CC(NCCCC#N)c1ccc(S(C)(=O)=O)c(F)c1 (stereo unspecified) | 6.96% |
| CSC(C)(C)CNC(=O)NC1CCN(C)CC1 | 18.9% |
| O=C(c1cccnc1-n1cccn1)N1CCN(CC2CC2)CC1 | -4.71% |
| CC(C)NC(=O)NCCCc1cc(N)n(-c2ccccc2)n1 | -6.78% |
| COc1ccc(CS(=O)(=O)CC(=O)NCC2CC2)cc1F | -0.265% |
| O=C(Cc1cccs1)N1Cc2nc(COCC3CC3)oc2C1 | 2.55% |
| CN(C)C(=O)C1CCC2(CCN(C(=O)Nc3cccc(F)c3)CC2)O1 (stereo unspecified) | -104% |
| CCS(=O)(=O)NC[C@]12COC[C@H]1CN(Cc1cc(C)on1)C2 | 2.34% |
| COC(=O)c1ccc2c(-c3ccnc(N[C@@H](C)CO)n3)c[nH]c2c1 | -5.94% |
| CN(c1nccc(-c2cnc3sccn3c2=O)n1)C1CCCCC1 | -8.44% |
| CCCOc1ccc(C(=O)N2CCN3CCNC(=O)C3C2)cc1Cl (stereo unspecified) | -1.65% |
| Cc1[nH]c2ccc(CNC3CCN(Cc4ccccn4)CC3)cc2c1C | 3.97% |
| Cc1cnc(NC(=O)c2cccc(CN(C)Cc3ncccc3C)c2)s1 | 14.2% |

| SMILES | cytotoxicity at 10 µM |
| --- | --- |
| CCN1CCC(CC(=O)N2CCn3cccc3C2c2cccnc2)CC1 (stereo unspecified) | -8.87% |
| O=C(NC1CCCN(c2ncccn2)C1)c1cn2ccccc2n1 (stereo unspecified) | -4.38% |
| O=C(NCCC1CN(Cc2c[nH]cn2)CCO1)c1ccccc1O (stereo unspecified) | 0.423% |
| CCN1CC2(CCC1=O)CCN(C(=O)c1ccc(C)cc1O)CC2 | -0.0198% |
| CN(C)c1ccc(CN2CCN(c3ccc(C#N)cc3)C(=O)C2)cn1 | -28.2% |
| O=S1(=O)CCC(n2cc(C3=CCN(CCN4CCCCC4)CC3)cn2)C1 (stereo unspecified) | -8.29% |
| CCc1nc(C)sc1CN(Cc1ccncc1)C1CCN(C)CC1 | 6.4% |
| CC(C)C(O)C1CCN(c2ccnc(C(=O)NCc3ccco3)c2)CC1 (stereo unspecified) | -0.598% |
| CS(=O)(=O)N1C[C@H]2CNC[C@@]2(C(=O)NCCOc2ccccc2)C1 | 2.1% |
| CCC[C@@H]1CN(C(=O)c2cc(-c3cccs3)n(C)n2)C[C@H]1NS(C)(=O)=O | -1.63% |
| CC(C)(C)C(=O)N[C@H]1CC[C@H](Nc2nccc(-c3ccncc3)n2)C1 | 5.05% |
| O=C1NCCN2CCN(C(=O)Nc3ccc(-c4ccccc4)cc3)CC12 (stereo unspecified) | -119% |
| CCc1nc(C)c(CN2CCOC(Cc3cccc4ccccc34)C2)[nH]1 (stereo unspecified) | -5.54% |
| Cc1ccccc1CN(CCN(C)C)C(=O)c1ccc2nccn2c1 | -2.36% |
| O=C(NCCNc1cc(N2CCCC2)ncn1)c1cnccn1 | -46.3% |
| CCS(=O)(=O)N1CCC(c2nnc(CN3CCOCC3)n2C)CC1 | 17% |
| CN1C(=O)CC(C(=O)O)C12CCN(Cc1ccc(F)cc1Cl)CC2 (stereo unspecified) | -4.88% |
| Cn1ncc2c(N3CCN(C(N)=O)CC3)nc(C3CCCC3)nc21 | 18.2% |
| CC(C)(C)CC(=O)NS(=O)(=O)c1ccc(C#N)cc1C(F)(F)F | -12.3% |
| Cc1nnc(C(C)N2CCCN(Cc3ccc(F)cc3)CC2)o1 (stereo unspecified) | -4.92% |
| Cc1cnn(C2CCCN(C(=O)CCNS(C)(=O)=O)C2)c1 (stereo unspecified) | -28.6% |
| Cc1nn(CCO)c(C)c1CNCc1cccnc1N(C)C | -9.89% |
| CS(=O)(=O)c1ccc(C(=O)N2CCCC(n3cccn3)C2)cc1 (stereo unspecified) | -6.98% |

| SMILES | cytotoxicity at 10 µM |
| --- | --- |
| COc1ccc(CNCc2c(C(C)C)nn(C)c2N(C)C)cn1 | -3.92% |
| CCN1CCN(C(=O)c2cnc3c(cnn3C3CCCC3)c2)CC1 | -14.1% |
| Cn1ccc2c(C(=O)N3CCCC3c3noc(C4CC4)n3)cccc21 (stereo unspecified) | -7.82% |
| N#Cc1ccccc1N1CCCN(C(=O)CCc2ccsc2)CC1 | -8.25% |
| Cc1ncc2c(n1)CN(CCCOc1ccc(C#N)cc1)CC2 | -3.9% |
| CCc1nc(CN2CCCN(C(=O)CCCOC)CC2)cs1 | -14.4% |
| CN(Cc1nnc2n1CCC2)C(=O)Cc1ccc2c(c1)CCC2 | -15.5% |
| COc1cccc(C(=O)N(C)Cc2ncc(C)c(OC)c2C)c1OC | -7.02% |
| Cc1nccc(-c2cccc(NCC(=O)N3CCCCCCC3)c2)n1 | -0.513% |
| Cc1csc(N2CCN(C(=O)Cc3ccsc3)CC2)n1 | 2.68% |
| Cc1nn(C)c(N(C)C)c1CNC(C)Cc1c(F)cccc1F (stereo unspecified) | -1.03% |
| c1nn(C2CCCCC2)cc1-c1cncn1CCCN1CCCCC1 | 2.37% |
| Cc1ncsc1CN1C[C@@H]2COC[C@]2(C(=O)NC(C)C)C1 | -98.6% |
| Cc1ccc(CN2CCC3(CC2)C(=O)N(CCO)CCN3C)o1 | -1.63% |
| CC(C)COCc1cncc2c1CCN(C(=O)c1cscn1)C2 | -108% |
| Cc1ccc(CN2CC[C@H]3CO[C@H](CN(C)Cc4ccco4)[C@H]3C2)s1 | 4.74% |
| c1cnc(N2CCCn3nnc(COCC4CC4)c3C2)nc1 | -4.97% |
| Cc1noc([C@@]23CCO[C@@H]2CCN(Cc2scnc2C)C3)n1 | -111% |
| C1CC(CN2C[C@@H]3CC[C@H]2CN(Cc2noc(C4CCCC4)n2)C3)C1 | -15.6% |
